Here are results for 46 compounds from ChEMBL document CHEMBL2406988, “Inhibition of the human proteasome by imidazoline scaffolds” (J Med Chem, 2013).

Data set [1] in a line: Inhibition of chymotryptic-like activity of human 20S proteasome using Suc-LLVY-AMC as substrate measured every min over 30 mins by fluorescence assay.
Data set [2] in a line: Inhibition of NFkappaB-mediated gene transcription in human HeLa cells after 1 hr by Dual-Glo luciferase reporter assay. Format: cell-based.
Data set [3] deals with THP-1. As to the kind of experiment: Cytotoxicity against wild type human THP1 cells assessed as cell viability at 10 uM after 72 hrs by MTS assay relative to vehicle-treated control. Format: functional. Particulars: THP-1, 72 h, read-out: Activity. In a few lines: (§1)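 THP-1 cells in RPMI-1640 with 10% FBS, penicillin/streptomycin, 1 mM sodium pyruvate and 0.2 mM L-glutamine at 37°C, 5% CO2. […] Compound in DMSO, final 10 μM, 0.5% DMSO, 72 h. MTS (CellTiter 96 AQueous One) read at 490 nm, background-subtracted, as % of vehicle.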
For orientation: Tetrazolium assays rely on reduction of a dye to a coloured formazan, in cell work by metabolically active cells.

The test system of data set [4] is THP-1. In words: Cytotoxicity against bortezomib-resistant human THP1 cells assessed as cell viability at 10 uM after 72 hrs by MTS assay relative to vehicle-treated control. Particulars: for viability at 10 µM: THP-1, 72 h, read-out: Activity. Format: functional. An outline of the steps: as §1
Data set [5] in a line: Solubility of the compound in dextrose-water solution at pH 6.5 after 5 mins. Format: physicochemical. Particulars: buffer, pH 6.5, 5 min. In a few lines:
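1 mL of 5% dextrose in water is brought to pH 6.5 with 3 μl 2 N HCl. Solid is added in 0.5 mg portions, then 0.1 mg near saturation. Each addition is vortexed 40 s and sonicated 30 s at 37.5°C, then held 5 min at 37.5°C and judged visually.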

Data set [6] can be described thus: Inhibition of 20S proteasome (unknown origin). Also on record: species or system Homo sapiens.
Data set [7] relates to THP-1. In words: Cytotoxicity against wild type human THP1 cells assessed as cell viability at 0.5 uM after 72 hrs by MTS assay relative to vehicle-treated control. Particulars: THP-1, 72 h, read-out: Activity.
The subject of data set [8] is THP-1. In words: cells. Particulars: Homo sapiens, THP-1, 72 h, read-out: Activity.
For data set [9], the species on record is Homo sapiens. As to the kind of experiment: Non-competitive inhibition of chymotryptic-like activity of human 20S proteasome using Suc-LLVY-AMC as substrate at 1.25 to 5 uM. In a few lines:
(§2)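 Kinetics: purified human 20S proteasome with vehicle or inhibitor at 1.25, 2.5 or 5 μM across varying Suc-LLVY-AMC concentrations. Velocity is followed by AMC fluorescence as in the activity assay. Vmax and Km come from Michaelis-Menten fits with a Lineweaver-Burk plot.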

For data set [10], the species on record is Homo sapiens. In words: Non-competitive inhibition of chymotryptic-like activity of human 20S proteasome using Suc-LLVY-AMC as substrate. An outline of the steps: as §2

Each structure is given as a SMILES string. Values after ≈ are worked out from the molar mass of the structure shown. Active and inactive are the calls of the source. No cut-off for these calls is given here. Bounds are passed on as bounds.

As usually defined, the IC50 is the point on the concentration scale where inhibition reaches its midpoint. A high value points to a need for much substance. With `CCOC(=O)[C@]1(c2ccccc2)N=C(c2ccccc2)N(Cc2ccco2)[C@@H]1c1ccccc1`, the IC50 in [1] turned out to be 7040 nM. In other words, the single-digit micromolar range.

On to `O=C(OCCO)[C@]1(c2ccccc2)N=C(c2ccccc2)N(Cc2ccccc2)[C@@H]1c1ccccc1` (racemic), for which the half-inhibitory concentration (IC50) in [2] came to 10900 nM; in [1], 3200 nM.

`CCOC(=O)[C@]1(c2ccccc2)N=C(c2ccccc2)N(Cc2ccccc2)[C@@H]1c1ccc(N)cc1` showed a 50% inhibitory concentration (IC50) in data set [1] of 3520 nM.

For the compound `CCOC(=O)[C@]1(c2ccccc2)N=C(c2ccc(OC)cc2)N(Cc2ccccc2)[C@@H]1c1ccc(C#N)cc1` (racemic), in data set [1], the IC50 was above 10000 nM.

For the compound `CCOC(=O)[C@]1(c2ccccc2)N=C(c2ccc(OC)cc2)N(Cc2ccccc2)[C@@H]1c1ccc(C(N)=O)cc1` (racemic), the IC50 in data set [1] was above 10000 nM.

With `CCOC(=O)[C@]1(c2ccccc2)N=C(c2ccc(OC)cc2)N(Cc2ccccc2)[C@@H]1c1ccc(NCC2CCCCC2)cc1` (racemic), the viability at 10 µM was found to be 4% in the data set on THP-1 [3] and 5% with THP-1 [4]. Besides, the IC50 in data set [1] turned out to be 130 nM.

In the case of `CCOC(=O)[C@]1(c2ccccc2)N=C(c2ccc(OC)cc2)N(Cc2ccccc2)[C@@H]1c1ccc(NCc2ccc(O)cc2)cc1` (racemic), the results for the viability at 10 µM with THP-1 [3] and in the data set with THP-1 [4] were 23% and 36%, respectively. This compound showed an IC50 in [1] of 540 nM.

As to `CCOC(=O)[C@]1(c2ccccc2)N=C(c2ccc(OC)cc2)N(Cc2ccccc2)[C@@H]1c1ccc(NC(C)=O)cc1` (racemic), the IC50 in data set [1] turned out to be 2170 nM.

Consider `CCOC(=O)[C@]1(c2ccccc2)N=C(c2ccccc2)N(Cc2ccc(F)cc2)[C@@H]1c1ccccc1`, for which inhibition in data set [1] was half-maximal at 3710 nM (IC50). This IC50 is about 1.7-fold higher than that of the compound before.

What is called solubility is the concentration that dissolves in the medium under given conditions. Higher therefore signals a readily soluble substance. In turn, `CCOC(=O)[C@]1(c2ccccc2)N=C(c2ccccc2)N(Cc2ccc(Br)cc2)[C@@H]1c1ccccc1` had a solubility in data set [5] below 500 µg/mL. Also, half-maximal inhibition in [1] (IC50) required 1900 nM.

The compound `CCOC(=O)[C@]1(c2ccccc2)N=C(c2ccc(OC)cc2)N(Cc2ccccc2)[C@@H]1c1ccc(NS(=O)(=O)N(C)C)cc1` (racemic) gave a concentration for half-maximal inhibition (IC50) in data set [1] of 1220 nM. That is a single-digit micromolar value.

In the case of `CCOC(=O)[C@]1(c2ccccc2)N=C(c2ccccc2)N(Cc2ccccc2)[C@@H]1c1ccc(NCc2ccccc2)cc1` (racemic), 470 nM corresponded to half-maximal inhibition in data set [1] (IC50). Against the preceding compound, the IC50 is about 2.6-fold lower.

`CCOC(=O)[C@]1(c2ccccc2)N=C(c2ccc(Br)cc2)N(Cc2ccccc2)[C@@H]1c1ccccc1` (racemic) registered an IC50 in data set [1] of 3190 nM.

Compound `CCOC(=O)[C@]1(c2ccccc2)N=C(c2ccccc2)N(Cc2ccccc2)[C@@H]1c1ccc(C(F)(F)F)cc1` gave a half-inhibitory concentration (IC50) in data set [1] of 4810 nM.

In data set [5], `CCOC(=O)[C@]1(c2ccccc2)N=C(c2ccccc2)N(Cc2ccc(Cl)cc2)[C@@H]1c1ccccc1` yielded a solubility below 500 µg/mL. In data set [1], this compound had a half-maximal inhibitory concentration (IC50) of 2020 nM.

For the compound `CC(C)C[C@H](NC(=O)[C@H](Cc1ccccc1)NC(=O)c1cnccn1)B(O)O` [BORTEZOMIB], the midpoint of inhibition in data set [6], the IC50, lay at 5 nM. The viability at 0.5 µM in the data set on THP-1 [7] is below 5%; in the data set with THP-1 [8], 68%.

For the compound `c1ccc(CN2C(c3ccccc3)=N[C@H](c3ccccc3)[C@H]2c2ccccc2)cc1`, the IC50 in data set [2] came out at 4600 nM; in [1], 1400 nM.

On to `CCOC(=O)[C@]1(c2ccccc2)N=C(c2ccccc2)N(Cc2ccccc2)[C@@H]1c1ccc(S(C)(=O)=O)cc1` (racemic), for which, in data set [1], the half-maximal inhibitory concentration (IC50) is above 10000 nM.

Consider `CCOC(=O)[C@]1(c2ccccc2)N=C(c2ccc(OC)cc2)N(Cc2ccccc2)[C@@H]1c1ccc(N)cc1` (racemic), for which the results for the viability at 10 µM with THP-1 [3] and in the data set with THP-1 [4] were 44% and 98%, respectively. This compound gave an IC50 in data set [1] of 1970 nM.

As to `O=C(OCc1ccccc1)[C@]1(c2ccccc2)N=C(c2ccccc2)N(Cc2ccccc2)[C@@H]1c1ccccc1`, the figures for the half-maximal inhibitory concentration (IC50) in [2] and in data set [1] were 3500 nM and 2400 nM, respectively.

On to `NC(=O)[C@]1(c2ccccc2)N=C(c2ccccc2)N(Cc2ccccc2)[C@@H]1c1ccccc1`, for which the IC50 in [2] was above 20000 nM; in data set [1] it was above 10000 nM.

With `CCOC(=O)[C@]1(c2ccccc2)N=C(c2ccc(OC)cc2)N(Cc2ccccc2)[C@@H]1c1ccc(NC(=N)N)cc1` (racemic), the half-maximal inhibitory concentration (IC50) in [1] came to 630 nM.

`CCOC(=O)[C@]1(c2ccccc2)N=C(c2ccccc2)N(Cc2ccccc2)[C@@H]1c1ccc(SC)cc1` (racemic) came in with an IC50 in [1] of 2770 nM.

Compound `CCOC(=O)[C@]1(c2ccccc2)N=C(c2ccc(OC)cc2)N(Cc2ccccc2)[C@@H]1c1ccc(NS(=O)(=O)c2ccccc2)cc1` (racemic) showed an IC50 in data set [1] of 580 nM.

The compound `CCOC(=O)[C@]1(c2ccccc2)N=C(c2ccc(OC)cc2)N(Cc2ccccc2)[C@@H]1c1ccccc1` (racemic) showed a concentration for half-maximal inhibition (IC50) in [1] of 1270 nM.

As to `CCOC(=O)[C@]1(c2ccccc2)N=C(c2ccc(OC)cc2)N(Cc2ccccc2)[C@@H]1c1ccc(NCc2ccccc2)cc1` (racemic), in the data set listed under Homo sapiens [9], the inhibition entry was “Active”. Also, the viability at 10 µM with THP-1 [3] is 4%; in the data set with THP-1 [4], 19%.

Consider `CCOC(=O)[C@]1(c2ccccc2)N=C(c2ccccc2)N(Cc2ccccc2)[C@@H]1c1ccc(Cl)cc1`, for which the IC50 in [1] was 2230 nM. In other words, the single-digit micromolar range.

Consider `CCOC(=O)[C@]1(c2ccccc2)N=C(c2ccccc2)N(Cc2ccccc2)[C@@H]1c1ccc(NS(=O)(=O)c2ccccc2)cc1` (racemic), for which the IC50 in data set [1] was found to be 1080 nM.

As to `CCOC(=O)[C@]1(c2ccccc2)N=C(c2ccccc2)N(C(=O)c2ccccc2)[C@@H]1c1ccccc1`, the concentration for half-maximal inhibition (IC50) in data set [1] was above 10000 nM.

For the compound `CCOC(=O)[C@]1(c2ccccc2)N=C(c2ccc(OC)cc2)N(Cc2ccccc2)[C@@H]1c1ccc(NCc2cc(OC)c(OC)c(OC)c2)cc1` (racemic), the viability at 10 µM with THP-1 [3] was 24%; in the data set on THP-1 [4], 34%. Moreover, the 50% inhibitory concentration (IC50) in data set [1] came to 370 nM.

`c1ccc(Cn2c(-c3ccccc3)nc(-c3ccccc3)c2-c2ccccc2)cc1`: the IC50 in data set [2] and in [1] was above 10000 nM throughout.

For `CCOC(=O)[C@]1(c2ccccc2)N=C(c2ccccc2)N(Cc2ccccc2)[C@@H]1c1ccc([N+](=O)[O-])cc1`, the concentration for half-maximal inhibition (IC50) in [1] is 6710 nM.

Take `CCOC(=O)[C@]1(c2ccccc2)N=C(c2ccccc2)N(S(=O)(=O)c2ccc(C)cc2)[C@@H]1c1ccccc1`: the IC50 in data set [1] is above 10000 nM.

As for `CCOC(=O)[C@]1(c2ccccc2)N=C(c2ccc(OC)cc2)N(Cc2ccccc2)[C@@H]1c1ccc(NS(=O)(=O)c2ccc(OC)cc2OC)cc1` (racemic), the IC50 in data set [1] was found to be 530 nM. This counts as sub-micromolar.

Regarding `CCOC(=O)[C@]1(c2ccccc2)N=C(c2ccccc2)N(C(C)=O)[C@@H]1c1ccccc1`, the half-maximal inhibitory concentration (IC50) in data set [1] was above 10000 nM.

For `CCOC(=O)[C@]1(c2ccccc2)N=C(c2ccccc2)N(Cc2ccc(OC)cc2)[C@@H]1c1ccccc1`, the IC50 in data set [1] turned out to be 2730 nM.

In the case of `CCOC(=O)[C@]1(c2ccccc2)N=C(c2ccc(OC)cc2)N(Cc2ccccc2)[C@@H]1c1ccc(NC(=O)c2ccccc2)cc1` (racemic), in data set [1], the IC50 amounted to 1440 nM.

In turn, `CCOC(=O)[C@]1(c2ccccc2)N=C(c2ccc(OC)cc2)N(Cc2ccccc2)[C@@H]1c1ccc(NS(=O)(=O)C2CC2)cc1` (racemic) registered an IC50 in [1] of 910 nM. This IC50 lies about 1.6-fold lower than the previous one.

On to `CCOC(=O)[C@]1(c2ccccc2)N=C(c2ccccc2)N(Cc2ccccc2)[C@@H]1c1ccccc1`, for which, in [5], the solubility was found to be 1910 µg/mL (≈ 4150 µM). Besides, the outcome in the data set on THP-1 [4] was Active. Moreover, the inhibition result in the data set listed under Homo sapiens [10] is “Active”. The half-inhibitory concentration (IC50) in data set [2] came out at 2500 nM; in data set [1], 2580 nM.

In the case of `CCOC(=O)[C@]1(c2ccccc2)N=C(c2ccccc2)N(Cc2ccccc2)[C@@H]1c1ccncc1`, the IC50 in data set [1] was above 10000 nM.

On to `c1ccc(CN2C(c3ccccc3)=N[C@@H](c3ccccc3)[C@H]2c2ccccc2)cc1`, for which the half-inhibitory concentration (IC50) in data set [2] and in [1] was above 10000 nM in each case.

In data set [1], `CCOC(=O)[C@]1(c2ccccc2)N=C(c2ccccc2)N[C@@H]1c1ccccc1` gave an IC50 above 10000 nM.

Regarding `COC(=O)[C@]1(c2ccccc2)N=C(c2ccccc2)N(Cc2ccccc2)[C@@H]1c1ccccc1`, the figures for the IC50 in [2] and in data set [1] were 7500 nM and 5400 nM, respectively.

Regarding `c1ccc(CN2CCN=C2c2ccccc2)cc1`, the IC50 in data set [2] and in [1] was above 10000 nM throughout.

In turn, `CCOC(=O)[C@]1(c2ccccc2)N=C(c2ccc(OC)cc2)N(Cc2ccccc2)[C@@H]1c1ccc(NS(=O)(=O)Cc2ccccc2)cc1` had an IC50 in [1] of 1080 nM.

In data set [1], `CCOC(=O)[C@]1(c2ccccc2)N=C(c2ccccc2)N(Cc2ccccc2)[C@@H]1c1ccco1` showed an IC50 of 6130 nM.
